Starred links: 1 amine or outer side, 2 acyl side, 3 side chain; linkers in the order of their positions; H or OH if unused. Positions of bridges follow the written chain, without caps; N, C: chain ends. Non-standard residues stand in square brackets, D forms with d. Residues, ends and D or L forms follow the SMILES beside them. X1 = O=C(CC1(S[*:2])CCCCC1)[*:1]; X2 = CC(C)(CC(=O)[*:1])S[*:2]; Mpa = O=C(O)CCS
Experiments:
Rattus norvegicus [1] = species on record: Rattus norvegicus; assay: Tested for […] anti-oxytocic effect in the absence of Mg2+ in rats; format: functional, organism-based; conditions: for Kb: Rattus norvegicus, read-out: pA2 (converted)
Procedure, shortened: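 Isolated rat uterus in vitro in a medium without Mg2+. Antagonism is expressed as pA2 by the Schild method, computed per assay group, with mean ± SE and the number of assays.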

Rattus norvegicus [2] = assay: Tested for intravenous anti-vasopressor pA2 effect in rats; format: functional, organism-based; conditions: for Kb: Rattus norvegicus, read-out: pA2 (converted)
Procedure, shortened: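 Vasopressor assay in rats pretreated with phenoxybenzamine under urethane anesthesia, using intravenous injections. The pA2 is derived by the Schild method for each assay group and reported as mean ± SE, with the number of assays given.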

Rattus norvegicus [3] = assay: Tested for intravenous antidiuretic activity in rats; format: functional, Urine; design: unit: U/mg
Procedure, shortened: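 Intravenous antidiuretic assay in rats under ethanol anesthesia. Agonistic activity is expressed in units per milligram.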

Rattus norvegicus [4] = assay: Tested for intravenous anti-oxytocic effect in the absence of Mg2+ in rats; agonist at concentration of 8 units/kg; format: functional, organism-based; conditions: filed as agonist
Rattus norvegicus [5] = assay: Tested for intravenous anti-oxytocic effect in the presence of Mg2+ in rats; format: functional, organism-based; conditions: read-out: pA2 (converted)
Rattus norvegicus [6] = assay: Tested for intravenous anti-oxytocic effect in in vivo in rats; format: functional, organism-based; conditions: read-out: pA2 (converted)
Procedure, shortened: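 Rat uterus in situ; antagonism expressed as pA2 by the Schild method, calculated for each assay group and reported as mean ± SE, with the number of assays given.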

Rattus norvegicus [7] = assay: Tested for intravenous anti-vasopressor pA2 effect in rats; agonist at concentration of 4 units/mg; conditions: filed as agonist
Rattus norvegicus [8] = assay: Tested for intravenous anti-vasopressor pA2 effect in rats; agonist at concentration of 346 units/kg; format: functional, organism-based; conditions: filed as agonist, in the assay text read “346 units/mg” for “346 units/kg”
Procedure, shortened: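 Vasopressor assay in rats anesthetized with urethane and pretreated with phenoxybenzamine, with intravenous injections. Antagonism is expressed as pA2, calculated by Schild's method for each assay group and reported as mean ± SE, with the number of assays given.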

Rattus norvegicus [9] = assay: Tested for intravenous anti-oxytocic effect in the absence of Mg2+ in rats; agonist at concentration of 47 units/kg; format: functional, organism-based; conditions: filed as agonist

SMILES	Kb (Rattus norvegicus [1])	Kb (Rattus norvegicus [2])	Antidiuretic activity (Rattus norvegicus [3])	also measured
CC(C)[C@@H]1NC(=O)[C@H](Cc2ccccc2)NC(=O)[C@H](Cc2ccc(O)cc2)NC(=O)CC(C)(C)SSC[C@@H](C(=O)N2CCC[C@H]2C(=O)N[C@H](CCCN=C(N)N)C(=O)NCC(N)=O)NC(=O)[C@H](CC(N)=O)NC1=O (YFVNCP[dR]G-NH2; linker N-5 via X2) [listing 1 of 2 here]	58.9 nM	15.1 nM	–	–
CC(C)[C@@H]1NC(=O)[C@H](Cc2ccccc2)NC(=O)[C@H](Cc2ccc(O)cc2)NC(=O)CCSSC[C@@H](C(=O)N2CCC[C@H]2C(=O)N[C@H](CCCNC(=N)N)C(=O)NCC(N)=O)NC(=O)[C@H](CC(N)=O)NC1=O ([Mpa]YFVNCP[dR]G-NH2; disulfide 1-6)	–	93.3 nM	1230	pA2 (Rattus norvegicus [4]): agonist at concentration of 8 units/kg
COc1ccc(C[C@@H]2NC(=O)CCSSC[C@@H](C(=O)N3CCC[C@H]3C(=O)N[C@@H](CCCN=C(N)N)C(=O)NCC(N)=O)NC(=O)[C@H](CC(N)=O)NC(=O)[C@H](CCC(N)=O)NC(=O)[C@H](Cc3ccccc3)NC2=O)cc1 [listing 1 of 2 here]	38.9 nM	–	–	–
CC(C)[C@@H]1NC(=O)[C@H](Cc2ccccc2)NC(=O)[C@H](Cc2ccc(O)cc2)NC(=O)CC2(CCCCC2)SSC[C@@H](C(=O)N2CCC[C@H]2C(=O)N[C@H](CCCN=C(N)N)C(=O)NCC(N)=O)NC(=O)[C@H](CC(N)=O)NC1=O (YFVNCP[dR]G-NH2; linker N-5 via X1) [listing 1 of 2 here]	–	–	0.1	–
NC(=O)CC[C@@H]1NC(=O)[C@H](Cc2ccccc2)NC(=O)[C@H](Cc2ccc(O)cc2)NC(=O)CC2(CCCCC2)SSC[C@@H](C(=O)N2CCC[C@H]2C(=O)N[C@@H](CCCN=C(N)N)C(=O)NCC(N)=O)NC(=O)[C@H](CC(N)=O)NC1=O (YFQNCPRG-NH2; linker N-5 via X1) [listing 1 of 2 here]	–	–	0.033	–
COc1ccc(C[C@@H]2NC(=O)CC3(CCCCC3)SSC[C@@H](C(=O)N3CCC[C@H]3C(=O)N[C@@H](CCCN=C(N)N)C(=O)NCC(N)=O)NC(=O)[C@H](CC(N)=O)NC(=O)[C@H](CCC(N)=O)NC(=O)[C@H](Cc3ccccc3)NC2=O)cc1 (Y(Me)FQNCPRG-NH2; linker N-5 via X1)	7.41 nM	2.4 nM	0.31	Kb (Rattus norvegicus [5]): 57.5 nM; pA2 (Rattus norvegicus [1]): 8.13; pA2 (Rattus norvegicus [2]): 8.67; Kb (Rattus norvegicus [6]): 240 nM
CC1(C)CC(=O)N[C@@H](Cc2ccc(O)cc2)C(=O)N[C@@H](Cc2ccccc2)C(=O)N[C@@H](CCC(N)=O)C(=O)N[C@@H](CC(N)=O)C(=O)N[C@H](C(=O)N2CCC[C@H]2C(=O)N[C@@H](CCCN=C(N)N)C(=O)NCC(N)=O)CSS1 (YFQNCPRG-NH2; linker N-5 via X2) [listing 1 of 2 here]	117 nM	35.5 nM	–	–
COc1ccc(C[C@@H]2NC(=O)CC(C)(C)SSC[C@@H](C(=O)N3CCC[C@H]3C(=O)N[C@@H](CCCN=C(N)N)C(=O)NCC(N)=O)NC(=O)[C@H](CC(N)=O)NC(=O)[C@H](CCC(N)=O)NC(=O)[C@H](Cc3ccccc3)NC2=O)cc1 (Y(Me)FQNCPRG-NH2; linker N-5 via X2) [listing 1 of 2 here]	24.5 nM	20.4 nM	–	–
COc1ccc(C[C@@H]2NC(=O)CCSSC[C@H](C(=O)N3CCC[C@H]3C(=O)N[C@@H](CCCN=C(N)N)C(=O)NCC(N)=O)NC(=O)[C@H](CC(N)=O)NC(=O)[C@H](CCC(N)=O)NC(=O)[C@H](Cc3ccccc3)NC2=O)cc1	–	–	–	pA2 (Rattus norvegicus [7]): agonist at concentration of 4 units/kg
CC(C)[C@@H]1NC(=O)[C@H](Cc2ccccc2)NC(=O)[C@H](Cc2ccc(O)cc2)NC(=O)CC(C)(C)SSC[C@@H](C(=O)N2CCC[C@H]2C(=O)N[C@H](CCCN=C(N)N)C(=O)NCC(N)=O)NC(=O)[C@H](CC(N)=O)NC1=O (YFVNCP[dR]G-NH2; linker N-5 via X2) [listing 2 of 2 here]	–	–	123	–
N=C(N)NCCC[C@@H](NC(=O)[C@@H]1CCCN1C(=O)[C@@H]1CSSCCC(=O)N[C@@H](Cc2ccc(O)cc2)C(=O)N[C@@H](Cc2ccccc2)C(=O)N[C@@H](CCC(N)=O)C(=O)N[C@@H](CC(N)=O)C(=O)N1)C(=O)NCC(N)=O [DESMOPRESSIN]	–	–	1745	pA2 (Rattus norvegicus [8]): Agonist; pA2 (Rattus norvegicus [9]): Agonist
NC(=O)CC[C@@H]1NC(=O)[C@H](Cc2ccccc2)NC(=O)[C@H](Cc2ccc(O)cc2)NC(=O)CC2(CCCCC2)SSC[C@@H](C(=O)N2CCC[C@H]2C(=O)N[C@@H](CCCN=C(N)N)C(=O)NCC(N)=O)NC(=O)[C@H](CC(N)=O)NC1=O (YFQNCPRG-NH2; linker N-5 via X1) [listing 2 of 2 here]	–	4.47 nM	–	Kb (Rattus norvegicus [5]): 64.6 nM; Kb (Rattus norvegicus [6]): 162 nM
COc1ccc(C[C@@H]2NC(=O)CC(C)(C)SSC[C@@H](C(=O)N3CCC[C@H]3C(=O)N[C@@H](CCCN=C(N)N)C(=O)NCC(N)=O)NC(=O)[C@H](CC(N)=O)NC(=O)[C@H](CCC(N)=O)NC(=O)[C@H](Cc3ccccc3)NC2=O)cc1 (Y(Me)FQNCPRG-NH2; linker N-5 via X2) [listing 2 of 2 here]	–	–	3.5	–
CC(C)[C@@H]1NC(=O)[C@H](Cc2ccccc2)NC(=O)[C@H](Cc2ccc(O)cc2)NC(=O)CC2(CCCCC2)SSC[C@@H](C(=O)N2CCC[C@H]2C(=O)N[C@H](CCCN=C(N)N)C(=O)NCC(N)=O)NC(=O)[C@H](CC(N)=O)NC1=O (YFVNCP[dR]G-NH2; linker N-5 via X1) [listing 2 of 2 here]	240 nM	20.9 nM	–	–
CC1(C)CC(=O)N[C@@H](Cc2ccc(O)cc2)C(=O)N[C@@H](Cc2ccccc2)C(=O)N[C@@H](CCC(N)=O)C(=O)N[C@@H](CC(N)=O)C(=O)N[C@H](C(=O)N2CCC[C@H]2C(=O)N[C@@H](CCCN=C(N)N)C(=O)NCC(N)=O)CSS1 (YFQNCPRG-NH2; linker N-5 via X2) [listing 2 of 2 here]	–	–	42	–
COc1ccc(C[C@@H]2NC(=O)CCSSC[C@@H](C(=O)N3CCC[C@H]3C(=O)N[C@@H](CCCN=C(N)N)C(=O)NCC(N)=O)NC(=O)[C@H](CC(N)=O)NC(=O)[C@H](CCC(N)=O)NC(=O)[C@H](Cc3ccccc3)NC2=O)cc1 [listing 2 of 2 here]	–	–	830	–
